Experimental data collected from several papers.
Each line is one published result; the experiments were not run side by side.
Target: Delta-type opioid receptor (OPRD1, Homo sapiens, UniProt P41143)
Read-out: ligand displacement
Tested at: 10 µM

SMILES | method | inhibition
Cc1cc(-c2nc(CN3CCNCC3)no2)cc2c1C(=O)N(Cc1ccc(OC(F)(F)F)cc1)C2 | radioligand | 45%
CCN(Cc1ccccc1C(F)(F)F)C(=O)C1CCN(S(=O)(=O)c2ccc3[nH]ncc3c2)CC1 | radioligand | 6%
O=C1N=C(N2CCCCN2)S/C1=C\c1ccc(F)cc1O | radioligand | 13%
N#Cc1cc(Cn2c(N3CCCC3)nc3ccccc32)ccc1F | – | -11.4%
COc1cc(NC(C)=O)c(Cl)cc1C(=O)Nc1nccs1 | – | 20.9%
CCN(CC)c1ccc(C2Nc3ccc(C(=O)c4ccccc4)cc3NC3=C2C(=O)CC(C)(C)C3)cc1 (centres unmarked) | radioligand | 12%
CCCNc1nc2ccccc2n1Cc1ccc(Cl)cc1 | – | -5.69%
O=C(c1ccc(Cl)cc1)N(Cc1ccccc1)C1CCCCC1 | – | 33.4%
